# Legend:
# [1] = target: hERG (KCNH2) (Homo sapiens, UniProt Q12809); test: Inhibition of human ERG at 10 uM by rubidium efflux assay
# Method in brief: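 hERG K+ channel block measured by rubidium efflux with test compound at 10 μM, reported as % inhibition.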
# [2] = target: T1, C-X-C chemokine receptor type 3 (Homo sapiens, UniProt P49682); test: Displacement of [125I]CXCL10 from human CXCR3 expressed in mouse BA/F3 cells; format: cell-based, BaF3
# T1 sequence (P49682 whole entry): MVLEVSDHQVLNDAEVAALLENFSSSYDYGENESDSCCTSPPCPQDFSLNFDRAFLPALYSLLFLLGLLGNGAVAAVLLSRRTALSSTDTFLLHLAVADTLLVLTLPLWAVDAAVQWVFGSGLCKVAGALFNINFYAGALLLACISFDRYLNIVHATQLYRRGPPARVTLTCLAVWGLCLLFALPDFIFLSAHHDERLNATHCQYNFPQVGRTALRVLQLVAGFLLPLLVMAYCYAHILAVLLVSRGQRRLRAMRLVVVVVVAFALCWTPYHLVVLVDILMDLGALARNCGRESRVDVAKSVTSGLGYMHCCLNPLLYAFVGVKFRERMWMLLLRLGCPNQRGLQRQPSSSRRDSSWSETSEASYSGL
# Method in brief: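 Radioligand displacement of 125I-labelled human CXCL10 from recombinant Ba/F3 cells expressing human CXCR3.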
# [3] = AUC in rat at 10 mg/kg, po after 6 hrs; details: in vivo
# Chain of hERG (KCNH2) (Q12809 whole entry): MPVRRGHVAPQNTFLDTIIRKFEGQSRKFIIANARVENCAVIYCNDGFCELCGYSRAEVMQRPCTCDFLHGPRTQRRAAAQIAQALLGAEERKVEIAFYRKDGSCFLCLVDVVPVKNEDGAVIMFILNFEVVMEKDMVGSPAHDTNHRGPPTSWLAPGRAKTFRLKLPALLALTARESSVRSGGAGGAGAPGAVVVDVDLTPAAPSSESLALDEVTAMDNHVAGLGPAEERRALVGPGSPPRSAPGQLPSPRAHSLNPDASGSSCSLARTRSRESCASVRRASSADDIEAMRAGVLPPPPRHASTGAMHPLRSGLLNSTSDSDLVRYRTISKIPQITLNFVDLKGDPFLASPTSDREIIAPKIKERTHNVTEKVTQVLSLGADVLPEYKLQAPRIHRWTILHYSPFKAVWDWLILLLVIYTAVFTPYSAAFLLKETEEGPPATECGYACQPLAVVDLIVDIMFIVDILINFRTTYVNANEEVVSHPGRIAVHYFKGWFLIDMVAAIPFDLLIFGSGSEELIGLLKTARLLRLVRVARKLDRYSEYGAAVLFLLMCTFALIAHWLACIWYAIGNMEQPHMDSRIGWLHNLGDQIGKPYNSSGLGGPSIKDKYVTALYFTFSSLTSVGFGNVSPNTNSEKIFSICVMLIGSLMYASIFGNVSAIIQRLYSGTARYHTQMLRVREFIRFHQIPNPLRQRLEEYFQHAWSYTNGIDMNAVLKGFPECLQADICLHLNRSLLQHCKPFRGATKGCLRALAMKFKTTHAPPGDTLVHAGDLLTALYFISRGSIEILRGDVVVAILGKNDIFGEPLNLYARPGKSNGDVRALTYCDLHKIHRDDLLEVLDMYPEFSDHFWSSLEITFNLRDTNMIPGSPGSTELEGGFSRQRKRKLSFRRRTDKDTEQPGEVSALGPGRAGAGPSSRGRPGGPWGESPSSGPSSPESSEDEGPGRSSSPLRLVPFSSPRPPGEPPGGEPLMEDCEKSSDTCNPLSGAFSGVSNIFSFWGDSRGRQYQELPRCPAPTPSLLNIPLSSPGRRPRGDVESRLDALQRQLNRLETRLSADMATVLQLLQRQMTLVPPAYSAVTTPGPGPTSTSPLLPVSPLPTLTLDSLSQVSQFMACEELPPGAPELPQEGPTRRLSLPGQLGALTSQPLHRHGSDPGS
IC50 [2] [nM],AUC at 6 h [3] [µM·h],SMILES,inhibition at 10 µM [1] [%]
4.4,–,CC[C@H]1CN(c2nc(N)c(C(=O)NCCNS(C)(=O)=O)nc2Cl)CCN1C1CCN(Cc2ccc(Cl)cc2)CC1,39
76,–,CC[C@H]1CN(c2nc(N)c(C(N)=O)nc2Cl)CCN1C1CCN(C(=O)c2ccc(Cl)cc2)CC1,–
18,–,CC[C@H]1CN(c2ncc(C(N)=O)nc2C)CCN1C1CCN(C(=O)c2ccc(Cl)cc2)CC1,6
1.2,–,CC[C@H]1CN(c2ncc(C(=O)NC3CC3)nc2Cl)CCN1C1CCN(C(=O)c2ccc(Cl)nc2N)CC1,19
1.8,3.6,CC[C@H]1CN(c2ncc(C(=O)NC3CC3)nc2C(F)(F)F)CCN1C1CCN(C(=O)c2ccc(Cl)nc2N)CC1,53
4.2,–,CC[C@H]1CN(c2ncc(C(=O)NC)nc2C)[C@H](C)CN1C1CCN(C(=O)c2ccc(Cl)cc2)CC1,30
1.9,22,CC[C@H]1CN(c2ncc(C(=O)NC3CC3)nc2C)CCN1C1CCN(C(=O)c2ccc(Cl)nc2N)CC1,16
1.9,–,CC[C@H]1CN(c2nc(N)c(C(N)=O)nc2Cl)CCN1C1CCN(C(CO)c2ccc(Cl)cc2)CC1 (some centres undefined),–
235,–,CC[C@@H]1CN(C2CCN(C(=O)c3ccc(Cl)cc3)CC2)[C@@H](CC)CN1c1ncc(C(N)=O)nc1C,13
–,5.1,CC[C@H]1CN(c2nc(N)c(C(N)=O)nc2Cl)CCN1C1CCN(Cc2ccc(Cl)cc2)CC1,–
> 1000,–,CC[C@H]1CN(c2ncc(C(N)=O)nc2C)[C@@H](C)CN1C1CCN(C(=O)c2ccc(Cl)cc2)CC1,–
8.4,–,CC[C@H]1CN(c2nc(N)c(C(=O)NCC(C)(C)O)nc2Cl)CCN1C1CCN(Cc2ccc(Cl)cc2)CC1,–
1.5,–,CC[C@H]1CN(c2ncc(C(=O)NC(C)(C)C)nc2Cl)CCN1C1CCN(C(=O)c2ccc(Cl)nc2N)CC1,13
1.9,15.3,CC[C@H]1CN(c2ncc(C(N)=O)nc2C(F)(F)F)CCN1C1CCN(C(=O)c2ccc(Cl)nc2N)CC1,0

# Further lines, the compound ahead of its results:
SMILES,IC50 [2] [nM],AUC at 6 h [3] [µM·h],inhibition at 10 µM [1] [%]
CC[C@H]1CN(c2ncc(C(N)=O)nc2C)CCN1C1CCN(C(=O)c2ccc(Cl)nc2N)CC1,4,30.2,0
CC[C@H]1CN(c2nc(N)c(C(=O)NCCS(C)(=O)=O)nc2Cl)CCN1C1CCN(Cc2ccc(Cl)cc2)CC1,6.4,–,–
CC[C@H]1CN(c2nc(N)c(C(N)=O)nc2Cl)CCN1C1CCN(Cc2ccc(C#N)cc2)CC1,8.5,–,–
CC[C@H]1CN(c2ncc(C(=O)NC(C)C)nc2Cl)CCN1C1CCN(C(=O)c2ccc(Cl)nc2N)CC1,0.9,–,56
CC[C@H]1CN(c2ncc(C(N)=O)nc2Cl)CCN1C1CCN(C(=O)c2ccc(Cl)nc2N)CC1,2.5,–,7
CC[C@H]1CN(c2nc(N)c(C(=O)NCCNS(N)(=O)=O)nc2Cl)CCN1C1CCN(Cc2ccc(F)c(F)c2)CC1,9,–,4
CC[C@H]1CN(c2nc(N)c(C(=O)N[C@@H]3CCOC3=O)nc2Cl)CCN1C1CCN(Cc2ccc(Cl)cc2)CC1,1.5,–,–
CC[C@H]1CN(c2ncc(C(=O)NCCO)nc2Cl)CCN1C1CCN(C(=O)c2ccc(Cl)nc2N)CC1,2.9,–,11
CC[C@H]1CN(c2nc(N)c(C(=O)NC)nc2Cl)CCN1C1CCN(Cc2ccc(Cl)cc2)CC1,0.3,–,–
CC[C@H]1CN(c2nc(N)c(C(=O)NCC(C)O)nc2Cl)CCN1C1CCN(Cc2ccc(Cl)cc2)CC1 (some centres undefined),0.3,–,–
CC[C@H]1CN(c2nc(N)c(C(=O)NCCO)nc2Cl)CCN1C1CCN(Cc2ccc(Cl)cc2)CC1,0.4,–,–
CCNC(=O)c1cnc(N2CCN(C3CCN(C(=O)c4ccc(Cl)cc4)CC3)[C@@H](CC)C2)c(C)n1,2,2.9,44
CC[C@H]1CN(c2ncc(C(=O)NC)nc2C)CCN1C1CCN(C(=O)c2ccc(Cl)nc2N)CC1,2.4,12.1,5
CCNC(=O)c1cnc(N2CCN(C3CCN(Cc4ccc(Cl)cc4)CC3)[C@@H](CC)C2)c(Cl)c1,–,0.4,–
CC[C@H]1CN(c2ncc(C(=O)NC3CC3)nc2C)[C@H](C)CN1C1CCN(C(=O)c2ccc(Cl)cc2)CC1,1.3,9.8,7
CC[C@H]1CN(c2ncc(C(=O)NC)nc2C(F)(F)F)CCN1C1CCN(C(=O)c2ccc(Cl)nc2N)CC1,1.5,6.4,0
CC[C@H]1CN(c2nc(N)c(C(N)=O)nc2Cl)CCN1C1CCN(Cc2ccc(Cl)cc2[C@H](O)C(N)=O)CC1,4.1,–,14
CC[C@H]1CN(c2ncc(C(N)=O)nc2C)[C@H](C)CN1C1CCN(C(=O)c2ccc(Cl)cc2)CC1,5.4,–,9
CC[C@H]1CN(c2nc(N)c(C(N)=O)nc2Cl)CCN1C1CCN(Cc2ccc(OC(F)(F)F)cc2)CC1,3.7,–,–
CC[C@H]1CN(c2ncc(C(=O)NC[C@@H](C)O)nc2Cl)CCN1C1CCN(C(=O)c2ccc(Cl)nc2N)CC1,2.9,–,17
CC[C@H]1CN(c2nc(N)c(C(=O)NCC(F)(F)F)nc2Cl)CCN1C1CCN(Cc2ccc(Cl)cc2)CC1,0.8,–,–
CC[C@H]1CN(c2nc(N)c(C(=O)NCCO)nc2Cl)CCN1C1CCN(C(=O)c2ccc(Cl)nc2N)CC1,3.4,5.9,17
CC[C@H]1CN(c2nc(N)c(C(=O)NCCNS(=O)(=O)C(F)(F)F)nc2Cl)CCN1C1CCN(Cc2ccc(Cl)cc2)CC1,0.9,–,–
CC[C@H]1CN(c2ncc(C(=O)NC)nc2C)CCN1C1CCN(C(=O)c2ccc(Cl)cc2)CC1,3.6,–,41
CC[C@H]1CN(c2nc(N)c(C(=O)NCCNS(N)(=O)=O)nc2Cl)CCN1C1CCN(Cc2ccc(Cl)cc2)CC1,1.9,–,–
CC[C@H]1CN(c2ncc(C(=O)NC3CC3)nc2C)CCN1C1CCN(C(=O)c2ccc(Cl)cc2)CC1,1.1,8.4,74

# Source: ChEMBL document CHEMBL1921733, “III. Identification of novel CXCR3 chemokine receptor antagonists with a pyrazinyl-piperazinyl-piperidine scaffold” (Bioorg Med Chem Lett, 2011)
